From ChEMBL document CHEMBL1221317, “S-benzylisothiourea derivatives as small-molecule inhibitors of indoleamine-2,3-dioxygenase” (Bioorg Med Chem Lett, 2010) come the findings set out here.

For experiment [1], the target named is T1, Indoleamine 2,3-dioxygenase 1 (Homo sapiens, UniProt P14902). The experiment is described as follows: Inhibition of indoleamine-2,3-dioxygenase. Put shortly:
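Recombinant IDO, in 50 mM potassium phosphate buffer (pH 6.5) with 20 mM neutralized ascorbic acid, catalase, methylene blue and L-Trp. Incubated at 37 °C for 60 min, then stopped with 30% (w/v) trichloroacetic acid and heated at 50 °C for 15 min. After centrifugation, the supernatant was mixed with 2% (w/v) p-dimethylaminobenzaldehyde in acetic acid to detect kynurenine colorimetrically.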
Target sequence in this assay (P14902 whole entry): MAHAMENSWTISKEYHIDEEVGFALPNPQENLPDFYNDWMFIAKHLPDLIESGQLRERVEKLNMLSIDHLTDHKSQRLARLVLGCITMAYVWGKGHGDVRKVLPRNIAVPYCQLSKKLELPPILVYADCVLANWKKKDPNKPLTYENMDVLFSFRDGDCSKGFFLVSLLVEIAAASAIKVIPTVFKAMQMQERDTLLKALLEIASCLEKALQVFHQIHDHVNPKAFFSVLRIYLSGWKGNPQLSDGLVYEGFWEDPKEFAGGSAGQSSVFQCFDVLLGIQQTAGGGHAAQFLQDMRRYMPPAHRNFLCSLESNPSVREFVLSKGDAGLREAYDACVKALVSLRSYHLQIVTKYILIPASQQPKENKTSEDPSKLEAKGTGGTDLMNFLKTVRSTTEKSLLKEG

The target of experiment [2] is T1, Indoleamine 2,3-dioxygenase 1. The experiment in a line: Inhibition of indoleamine-2,3-dioxygenase in human A431 cells assessed as inhibition of IFN-gamma-stimulated kynurenine production. It counts as cell-based, A-431. In short, it runs like this:
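A431 cells (2.0 × 10⁵ cells/mL) were seeded and grown overnight. Serial DMSO dilutions of compound were added and incubated for 24 h more. Then 7% (v/v) aqueous trichloroacetic acid and 2% (w/v) p-dimethylaminobenzaldehyde in acetic acid (2:5) were added, and the kynurenine-derived yellow colour was read at 460 nm.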
Target sequence in this assay (P14902 whole entry): as above

For a further experiment, the system named is A-431. The experiment in a line: Inhibition of indoleamine-2,3-dioxygenase expression in human A431 cells at 10 uM. It counts as functional, cell-based. In short, it runs like this: (§1)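 A431 cells were precultured for 24 h, given fresh medium, and treated with compound with or without IFN-γ (5 ng/ml). Culture media and cell extracts were then collected. IDO and α-tubulin in the lysates were detected by western blot, and kynurenine concentration was measured in the culture medium.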

For experiment [3], the target named is T1, Indoleamine 2,3-dioxygenase 1. The experiment in a line: Inhibition of indoleamine-2,3-dioxygenase in human A431 cells assessed as inhibition of IFN-gamma-stimulated kynurenine production at 10 uM. It counts as cell-based. Conditions: A-431. In short, it runs like this:
as §1
Target sequence in this assay (P14902 whole entry, looked up): as the sequence (P14902 whole entry) above

Molecules are shown by their SMILES. Active and inactive are the calls of the source. No cut-off for these calls is given here.

Take `NCc1ccc(Cl)cc1`: the values for the IC50 in experiment [1] and in experiment [2] were over 100 µM and over 20 µM, respectively.
For `COc1ccc(CSC(=N)N)cc1`, in that order: 52 µM and 10 µM.
The like results for `SCc1ccccc1` [BENZENEMETHANETHIOL] were, in that order, 1.7 µM and 13 µM.
For `CC(C)c1ccc(CSC(=N)N)cc1`, in that order: over 100 µM and over 20 µM.
On to `O=S(O)c1ccc(Cl)cc1`, for which the IC50 (in general, the midpoint of a concentration-inhibition curve) in experiment [1] is over 100 µM; in experiment [2] it was over 20 µM.
The like results for `N=C(N)SCc1ccccc1Cl` were, in that order, 10 µM and 4.8 µM.
For `N=C(N)SCCc1ccc(Cl)cc1`, in that order: 57 µM and over 20 µM.
For `NC(=O)NCc1ccc(Cl)cc1`, in that order: over 100 µM and over 20 µM.
Consider `CC(C)(C)c1ccc(CSC(=N)N)cc1`, for which the IC50 in experiment [1] is over 100 µM; in experiment [2], over 20 µM.
For `N=C(N)SCc1ccc(F)cc1`, in that order: 13 µM and 2 µM.
Regarding `Sc1ccc(Cl)cc1`, the IC50 in experiment [1] was 1.9 µM; in experiment [2], over 20 µM.
The like results for `SCc1ccc(Cl)c(Cl)c1` were, in that order, 0.1 µM and 1.1 µM.
For `N=C(N)SCc1ccc(Cl)cc1Cl`, in that order: 0.4 µM and 1.1 µM.
For `N=C(N)SCc1ccc(C(=O)O)cc1`, in that order: over 100 µM and over 20 µM.
Consider `Fc1ccc(CS)cc1`, for which the IC50 came out at 1.8 µM in experiment [1] and 1.9 µM in experiment [2].
As for `O=S(=O)(O)c1ccc(Cl)cc1`, the IC50 in experiment [1] is over 100 µM; in experiment [2], over 20 µM.
The like results for `N=C(N)SCc1cccc(Cl)c1` were, in that order, 4.6 µM and 1.4 µM.
With `SCc1ccccc1Cl`, the IC50 in experiment [1] was found to be 1.2 µM; in experiment [2], 15 µM.
For `NC(=S)Nc1ccc(Cl)cc1`, in that order: over 100 µM and over 20 µM.
The like results for `NC(=S)NCCc1ccc(Cl)cc1` were, in that order, 100 µM and over 20 µM.
`OCc1ccc(Cl)cc1`: the figures for the IC50 in experiment [1] and in experiment [2] were over 100 µM and over 20 µM, respectively.
The like results for `CSC(=N)NCCc1ccc(Cl)cc1` were, in that order, over 100 µM and over 20 µM.
Consider `N=C(N)SCc1ccc(C(=O)c2ccccc2)cc1`, for which the IC50 was over 100 µM in experiment [1] and over 20 µM in experiment [2].
For `N#Cc1ccc(CSC(=N)N)cc1`, the IC50 in experiment [1] amounted to 19 µM; in experiment [2], 2.6 µM.
The like results for `N=C(N)SCc1ccc(Cl)c(Cl)c1` were, in that order, 17 µM and 7.3 µM.
For `SCc1ccc(Cl)cc1`, in that order: 3.2 µM and 1.1 µM.
For `N=C(N)SCc1ccc([N+](=O)[O-])cc1`, in that order: 11 µM and 2.2 µM.
As to `CS(=O)(=O)c1ccc(CSC(=N)N)cc1`, the IC50 is over 100 µM in experiment [1] and over 10 µM in experiment [2].
Take `Cc1ccc(CSC(=N)N)cc1`: the IC50 came out at 30 µM in experiment [1] and 6.8 µM in experiment [2].
As for `N=C(N)SCc1ccc(Cl)cc1`, the half-inhibitory concentration (IC50) in experiment [1] turned out to be 2.2 µM; in experiment [2] it was 0.6 µM. Further, the inhibition entry in the experiment with A-431 was “inactive”. Besides, the inhibition result in experiment [3] is “Active”.
As for `SCc1ccc(Cl)cc1Cl`, the IC50 in experiment [1] came to 3.5 µM; in experiment [2], 4.6 µM.
The like results for `N=C(N)SCCc1cccc(Cl)c1` were, in that order, over 100 µM and over 20 µM.
For `N=C(N)SCc1ccccc1`, in that order: 61 µM and over 10 µM.
The like results for `NCCc1ccc(Cl)cc1` were, in that order, over 100 µM and over 20 µM.
As for `CCc1ccc(CSC(=N)N)cc1`, the IC50 in experiment [1] was found to be 16 µM; in experiment [2] it was 2.5 µM.
For `Cc1ccc(CS)cc1`, in that order: 1.3 µM and 6.5 µM.
For `C/N=C(\NC)SCc1ccc(Cl)cc1`, in that order: 21 µM and over 20 µM.
For `N=C(N)SCc1ccc(Br)cc1`, in that order: 1.3 µM and 0.8 µM.
For the compound `N=C(N)SCc1ccc(C(F)(F)F)cc1`, the values for the IC50 in experiment [1] and in experiment [2] were 2.6 µM and 1.2 µM, respectively.
The like results for `N=C(N)SCCc1ccccc1Cl` were, in that order, over 100 µM and over 20 µM.
For `COc1ccc(CS)cc1`, in that order: 1.4 µM and 9.4 µM.
For `CSC(=N)Nc1ccc(Cl)cc1`, in that order: over 100 µM and over 20 µM.
